Screening data deposited in PubChem by Broad Institute.
rRNA inh HTS: reduced GFP signal of wild-type E. coli, primary screen, bacterial rRNA inhibitor project, GFP/RFP fluorescence, OD600, single point | E. coli WT GFP vs humanized-ribosome RFP mutants, 24 h; hits give low values; DMSO median 0, no signal -100 | GFP signal change (wild-type ribosome), % (test concentration not listed) | 350,000 compounds, 1.6% hits;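 active = significant combined selectivity score with lowered wild-type GFP, culture density cut under 30%, mutant RFP and density less affected; inactive = any of these conditions unmet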
Cneo AK release: Cryptococcus neoformans cell lysis inducers, primary screen, AK release luminescence, single concentration | C. neoformans lysis, adenylate kinase release luminescence, 4 h; normalised: neutral wells 0, clomiphene wells 100 | 360,000 compounds, 0.2% hits | lysis activity, % at 15 µM;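 active = mean lysis activity across replicates of at least 80%, whatever share of replicates individually reach that level; inactive = mean lysis activity below 80%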
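Material – Cryptococcus neoformans yeast cells · Quantity – 5 × 10^6 yeast cells/mL · Buffer or medium – YPD medium · Compound – single dose · Timing – 4 h static compound exposure, 37 °C, read 1 h post-reagent · Signal – adenylate kinase release luminescence · Read-out basis – lysis from increased AK signal · Benchmarks – Clomiphene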
DENV2 CPE rescue: inhibitors of DENV2 cytopathic effect, primary screen, cell-based, plate reader, single concentration; CPE inhibition, % at 9.99 µM; 350,000 compounds, 1.7% hits; DENV2-infected cells, cytopathic effect rescue; AID 651640, 2012; in the data active = CPE inhibition above about 20%, passing the limit was not always enough; tested in BHK-21 cells
E-sel inducer: E-selectin induction in HUVECs, primary screen, imaging, HUVEC, immunofluorescence imaging, single point; P16581; normalized: neutral wells 0, TNF-alpha wells 100; activation, % at 7.58 µM; 260,000 compounds, 0.37% hits; AID 686992, 2013;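 active = mean E-selectin-positive cell signal at least 10% of the positive control, reached in at least 60% of replicates, without over 20% cell loss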
Target sequence (P16581 whole entry, looked up): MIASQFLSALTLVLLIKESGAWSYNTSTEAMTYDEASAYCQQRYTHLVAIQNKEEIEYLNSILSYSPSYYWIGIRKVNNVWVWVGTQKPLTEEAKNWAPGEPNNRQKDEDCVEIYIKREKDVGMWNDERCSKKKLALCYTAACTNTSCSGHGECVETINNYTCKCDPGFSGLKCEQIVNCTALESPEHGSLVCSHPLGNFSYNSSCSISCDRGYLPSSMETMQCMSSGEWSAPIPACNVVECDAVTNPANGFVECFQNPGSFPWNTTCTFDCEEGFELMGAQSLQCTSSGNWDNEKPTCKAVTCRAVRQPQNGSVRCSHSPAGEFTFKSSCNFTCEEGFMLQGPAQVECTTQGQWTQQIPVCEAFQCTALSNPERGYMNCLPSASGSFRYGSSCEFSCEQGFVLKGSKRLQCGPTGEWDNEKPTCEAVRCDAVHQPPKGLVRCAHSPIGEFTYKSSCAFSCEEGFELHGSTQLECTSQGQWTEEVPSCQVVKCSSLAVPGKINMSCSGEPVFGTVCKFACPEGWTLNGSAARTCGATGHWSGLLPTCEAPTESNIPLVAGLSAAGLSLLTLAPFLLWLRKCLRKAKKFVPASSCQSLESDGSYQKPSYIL
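Read-out basis: % PE-positive cells; Test system: HUVEC primary endothelial cells; Technique: immunofluorescence imaging; Dosing: single-point compound dose.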
miR-122 sensor: miR-122 Renilla sensor signal increase in Huh7, primary screen, miR-122 inhibitor project, cell-based, single point, plate reader; Huh7 miR-122 Renilla luciferase sensor, 48 h; neutral wells = 0, positive control = 100; activation (reporter increase), % at 12.5 µM; 340,000 compounds, 0.3% hits;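 active = mean replicate activation score at least 90 and every replicate individually at or above 90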;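 note: higher luciferase means less miR-122 activity so hits act as miR-122 inhibitors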
Each line names hits and unclear results; the compound was inactive in the other large screens; ! = repeats disagree. Hits are enriched below; roughly 3.1% of the tested compounds scored in any of these assays.

COCC(=O)N(C)C[C@H]1Oc2cc(-c3ccncc3)ccc2S(=O)(=O)N([C@H](C)CO)C[C@H]1C	DENV2 CPE rescue 74.4
O=c1[nH]c(=O)n(C2OC(CO)C(O)C(O)C2O)cc1F (centres undefined)	DENV2 CPE rescue 68 (no result: rRNA inh HTS, Cneo AK release, E-sel inducer, miR-122 sensor)
N#CC1=C(N)OC2=C(CCc3ccccc32)C1c1ccccc1Cl (centres undefined)	rRNA inh HTS -21.9 (no result: E-sel inducer)
COCC(=O)Nc1ccc2c(c1)C(=O)N(C)[C@H]1CC[C@H](CC(=O)NCCc3ccncc3)O[C@@H]1CO2	none (no result: Cneo AK release, DENV2 CPE rescue, E-sel inducer, miR-122 sensor)
O=C(Nc1ccccc1C(=O)O)/C(=C/c1ccc(Cl)cc1Cl)NC(=O)c1ccco1	rRNA inh HTS -32.0 (no result: miR-122 sensor)
N#Cc1ccc(NC(=S)N2CCC3CC2c2cc(-c4ccc5c(c4)OCO5)ccc23)cc1 (centres undefined)	miR-122 sensor 110
COc1ccccc1CCNS(=O)(=O)CCNC(=O)c1ccc2c(c1)OCO2	DENV2 CPE rescue 39.8
COc1ccc(O)c(C(=O)c2cnn(-c3ccccc3)c2)c1	rRNA inh HTS -27
CC(=O)N1c2ccc(S(=O)(=O)NCCC(=O)N(C)Cc3ccccc3)cc2CC1C (centres undefined)	none (no result: E-sel inducer)
C[C@H]1CCCCO[C@@H](CN(C)CC2CCCCC2)[C@@H](C)CN([C@@H](C)CO)C(=O)c2cc(NC(=O)Cc3ccccc3)ccc2O1	none
CN1c2ccc(-c3cccc(C#N)c3)cc2[C@H]2[C@H](CCN2C(=O)C2CCC2)[C@H]1CO	none
Cc1cc(C(=O)Nc2ccc(C)c(C)c2)n(-c2ccccc2)n1	E-sel inducer 53
COCC#Cc1ccc([C@H]2[C@@H](CO)N3CCCCN(Cc4cccnc4)C[C@@H]23)cc1	DENV2 CPE rescue 57.2
COc1ccc2c3c(n(C)c2c1)[C@H](CO)N(C(C)=O)CC31CN(C(=O)C2CC2)C1	DENV2 CPE rescue 66 (no result: Cneo AK release, miR-122 sensor)
C[C@H]1CN([C@@H](C)CO)C(=O)c2c(c3ccccc3n2C)-c2ccccc2CO[C@@H]1CN(C)Cc1ccc(-c2ccccc2)cc1	none (no result: Cneo AK release, miR-122 sensor)
CN1CCN(C(=S)Nc2ccc(Cl)c(Cl)c2)CC1	DENV2 CPE rescue 77.7 (no result: E-sel inducer)
Cc1ccc(S(=O)(=O)Nc2ccc3c(c2)CC(=O)N([C@H](C)CO)C[C@H](C)[C@H](CN(C)CC2CCCCC2)O3)cc1	none (no result: rRNA inh HTS)
CNC[C@@H]1Oc2ccc(NC(C)=O)cc2CC(=O)N(C)C[C@H]1C	none (no result: Cneo AK release, DENV2 CPE rescue, E-sel inducer, miR-122 sensor)
CC(C)CC#Cc1ccc([C@H]2[C@H]3CN(C(=O)c4ccc5c(c4)OCO5)CC(=O)N3[C@H]2CO)cc1	none (no result: Cneo AK release, DENV2 CPE rescue, E-sel inducer, miR-122 sensor)
CCC(C)(C)C1CCc2[nH]nc(C(=O)NCc3ccccn3)c2C1 (centres undefined)	DENV2 CPE rescue 77 (no result: miR-122 sensor)
O=C(Nc1ccc(Oc2cccc(C(F)(F)F)c2)nc1)c1ccccc1	none
COc1ccc(S(=O)(=O)N(Cc2cccnc2)Cc2cc3ccccc3[nH]c2=O)cc1	rRNA inh HTS -28.9 (no result: E-sel inducer)
O=C(Nc1ccc(Cl)c(Cl)c1)N[C@H]1CC[C@@H](CCn2cc(C3CC3)nn2)O[C@H]1CO	none (no result: miR-122 sensor)
C[C@H](CO)N1C[C@H](C)[C@@H](CN(C)S(=O)(=O)c2ccccc2)OCCCC[C@H](C)Oc2ccc(NC(=O)Nc3ccc(F)cc3)cc2C1=O	DENV2 CPE rescue 52
Cc1noc(C)c1S(=O)(=O)N(C)C[C@H]1Oc2ccc(NC(=O)CCCCCC(=O)Nc3ccccc3N)cc2CC(=O)N([C@@H](C)CO)C[C@@H]1C	none (no result: Cneo AK release, miR-122 sensor)
COc1ccc2c3c(n(C)c2c1)[C@H](CO)N(Cc1ccccc1OC)CC31CN(C(=O)C2CC2)C1	none (no result: Cneo AK release, DENV2 CPE rescue, E-sel inducer, miR-122 sensor)
O=C(Nc1cc(F)ccc1F)N1CC(=O)N2[C@H](CO)[C@@H](c3ccc(-c4ccc(F)cc4)cc3)[C@@H]2C1	none (no result: Cneo AK release, miR-122 sensor)
CCCC#Cc1ccc2c(c1)O[C@@H](CN(C)C(=O)c1ccccn1)[C@H](C)CN([C@H](C)CO)S2(=O)=O	none
CCOC1=C2CN(S(=O)(=O)c3ccc(C)cc3)[C@H](c3ccccc3)C[C@H]2[C@H]2C(=O)N(c3ccccc3)C(=O)[C@H]2C1	DENV2 CPE rescue 49 (no result: E-sel inducer)
COc1ccc(SC[C@H](Cc2ccccc2)N2CC[C@@H](C)CCC2=O)cc1	none
COc1ccc2c(c1)CC(N1CCN(C)CC1)c1cc(OC)ccc1S2 (centres undefined)	none (no result: Cneo AK release, E-sel inducer, miR-122 sensor)
O=C(NCCS(=O)(=O)NCc1ccc2c(c1)OCO2)c1ccccc1	none
O=C(NCC[C@H]1CC[C@@H](NS(=O)(=O)Cc2ccccc2)[C@H](CO)O1)C1CCC1	none
COc1ccc(-n2c(-c3ccc(Cl)cc3Cl)n[nH]c2=S)c(OC)c1	rRNA inh HTS -32
CO[C@H]1CN(C)C(=O)c2cc(NC(=O)C3CC3)ccc2OC[C@H](C)N(C(=O)C2CCCCC2)C[C@@H]1C	none (no result: rRNA inh HTS, Cneo AK release, miR-122 sensor)
O=C1CNC[C@H]2[C@H](c3ccc(C#CC4CCCC4)cc3)[C@H](CO)N12	none (no result: Cneo AK release, miR-122 sensor)
O=C(c1cccnc1)N1CCC(Oc2ccc(C(=O)N3CCCC(O)C3)cc2)CC1 (centres undefined)	Cneo AK release 110.9 (no result: E-sel inducer)
COC(=O)C(Cc1ccccc1)NC(=O)c1ccc(C)cc1 (centres undefined)	none (no result: Cneo AK release, E-sel inducer, miR-122 sensor)
O=C(C[n+]1cc(-c2ccc(F)cc2)n2c1CCC2)Nc1nc(-c2ccccc2)cs1	none (no result: rRNA inh HTS, DENV2 CPE rescue, E-sel inducer)
Cc1noc(C)c1S(=O)(=O)Nc1ccc2c(c1)C(=O)N([C@@H](C)CO)C[C@@H](C)[C@@H](CN(C)Cc1ccccc1)OCCCC[C@@H](C)O2	none
COC(=O)[C@@]1(C)[C@H]2C(=O)N(Cc3ccccc3)C(=O)[C@H]2[C@H]2CN=C(SCc3ccc(C#N)cc3)N21	none
O=C(Cn1c(=O)n(Cc2ccco2)c(=O)c2c3c(sc21)CCCCC3)c1ccccc1	rRNA inh HTS -19.4 (no result: E-sel inducer)
COc1ccc(NC(=O)N2CC(=O)N3[C@@H](CO)[C@H](c4ccc(C#CCC5CCCC5)cc4)[C@@H]3C2)cc1	DENV2 CPE rescue 23 (no result: Cneo AK release, miR-122 sensor)
C[C@@H]1CCCCO[C@H](CN(C)Cc2ccc(C(F)(F)F)cc2)[C@@H](C)CN([C@H](C)CO)C(=O)c2cc(NC(=O)c3ccccc3)ccc2O1	none
O=C(CN1C(=O)NC2(CCCC2)C1=O)N1CCN(S(=O)(=O)c2ccccc2[N+](=O)[O-])CC1	DENV2 CPE rescue 38
COc1cc2c(cc1OC)CN(C(=O)/C=C/c1ccc([N+](=O)[O-])cc1)CC2	rRNA inh HTS -17 (no result: E-sel inducer, miR-122 sensor)
